Measurements as given in paper PMC5453640 (Journal of medicinal chemistry, 2017).
“Also recorded” adds a separate entry of the source.

Columns and labels:
wild-type CFTR [1] = biological target: T1, wild-type CFTR (Homo sapiens, UniProt P13569); assay: cell-based plate reader assay of CFTR function; settings: for CFTR activation potency of synthesized analogs, comparison in words: Charts 1-3; for CFTR activation potency of commercial analogs, SAR summary in words: commercially available analogs of 1, Supporting Information Table 1
T1 sequence (P13569 whole entry): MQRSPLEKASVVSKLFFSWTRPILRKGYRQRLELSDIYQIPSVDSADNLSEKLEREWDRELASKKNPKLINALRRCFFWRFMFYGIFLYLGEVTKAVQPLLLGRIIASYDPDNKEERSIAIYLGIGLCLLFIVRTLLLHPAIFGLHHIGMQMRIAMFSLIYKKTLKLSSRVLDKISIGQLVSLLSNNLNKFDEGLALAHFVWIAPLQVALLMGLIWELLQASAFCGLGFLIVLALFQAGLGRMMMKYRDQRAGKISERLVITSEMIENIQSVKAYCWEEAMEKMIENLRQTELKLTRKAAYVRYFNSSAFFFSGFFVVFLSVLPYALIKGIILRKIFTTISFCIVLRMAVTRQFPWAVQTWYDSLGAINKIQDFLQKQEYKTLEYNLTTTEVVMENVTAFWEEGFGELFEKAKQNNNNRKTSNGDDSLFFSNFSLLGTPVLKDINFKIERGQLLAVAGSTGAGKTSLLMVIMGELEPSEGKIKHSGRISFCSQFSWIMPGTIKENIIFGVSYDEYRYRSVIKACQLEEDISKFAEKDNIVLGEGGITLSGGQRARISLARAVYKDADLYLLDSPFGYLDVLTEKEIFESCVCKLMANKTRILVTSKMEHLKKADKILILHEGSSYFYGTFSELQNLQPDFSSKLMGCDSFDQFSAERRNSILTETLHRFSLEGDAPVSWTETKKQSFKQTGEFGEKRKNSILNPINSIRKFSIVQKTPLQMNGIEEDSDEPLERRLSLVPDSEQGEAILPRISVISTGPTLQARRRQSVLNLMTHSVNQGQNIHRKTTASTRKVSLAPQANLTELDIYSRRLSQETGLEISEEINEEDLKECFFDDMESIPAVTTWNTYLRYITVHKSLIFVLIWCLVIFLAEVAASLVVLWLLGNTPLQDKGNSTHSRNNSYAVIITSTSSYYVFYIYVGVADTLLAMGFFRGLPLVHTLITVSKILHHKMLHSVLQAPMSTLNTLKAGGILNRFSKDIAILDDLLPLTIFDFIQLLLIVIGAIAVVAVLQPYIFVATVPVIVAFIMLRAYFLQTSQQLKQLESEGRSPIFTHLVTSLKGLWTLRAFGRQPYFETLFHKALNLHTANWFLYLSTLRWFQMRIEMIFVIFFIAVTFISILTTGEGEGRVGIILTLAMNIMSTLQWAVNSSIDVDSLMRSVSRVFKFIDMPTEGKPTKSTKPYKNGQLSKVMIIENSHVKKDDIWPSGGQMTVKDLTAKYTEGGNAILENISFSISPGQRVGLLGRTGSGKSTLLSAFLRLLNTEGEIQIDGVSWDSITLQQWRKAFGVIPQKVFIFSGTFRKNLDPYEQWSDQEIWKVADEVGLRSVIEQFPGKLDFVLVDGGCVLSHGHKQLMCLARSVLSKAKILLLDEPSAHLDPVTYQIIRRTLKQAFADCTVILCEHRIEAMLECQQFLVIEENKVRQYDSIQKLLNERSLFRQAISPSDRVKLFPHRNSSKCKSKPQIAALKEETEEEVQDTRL

FRT cells = assay: Alamar Blue cytotoxicity assay; type: cell-based, rat; settings: 10 μM, 8 h
[2] = test system: cellular cAMP in FRT cells; assay: cAMP immunoassay in FRT cells; type: cell-based, rat; settings: 10 μM, 10 min, without or with 90 nM forskolin
wild-type CFTR [3] = biological target: T1, wild-type CFTR; assay: short-circuit current measurement in CFTR-expressing FRT cells; type: cell-based; settings: compared with maximal concentration of forskolin
Procedure, shortened: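 FRT cells expressing human wild-type CFTR on inserts in Ussing chambers. Basolateral HCO3−-buffered and apical half-Cl− solutions; basolateral membrane permeabilized with 250 μg/mL amphotericin B. Gassed with 95% O2/5% CO2 at 37 °C under voltage clamp. Sequence: low forskolin, cumulative test compound, maximal forskolin, then 10 μM CFTRinh-172. EC50 from concentration–response, n = 3.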

TMEM16A = TMEM16A plate reader assay in FRT cells expressing YFP; type: cell-based; settings: 10 μM
Procedure, shortened: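 FRT cells stably coexpressing TMEM16A and YFP-H148Q halide sensor, test compound at 10 μM. Activation was tested by iodide addition and inhibition by iodide plus ATP. Assay run like the CFTR plate assay: 2 s baseline, then 12 s after rapid iodide addition. The initial iodide influx rate from YFP quenching was taken as channel function. Representative of two to four experiment sets.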

[4] = test system: non-TMEM16A calcium-activated chloride channel (CaCC) in HT-29 cells; assay: non-TMEM16A CaCC plate reader assay in HT-29 cells expressing YFP; type: cell-based; settings: 10 μM
Procedure, shortened: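 HT-29 cells expressing cytoplasmic YFP halide sensor, test compound at 10 μM. Activation was tested by iodide addition and inhibition by iodide plus ATP, reading YFP fluorescence quenching from iodide influx. The initial rate of iodide influx was computed as a linear measure of non-TMEM16A CaCC function. Representative of two to four experiment sets.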

[5] = test system: cytoplasmic calcium in FRT cells; assay: cytoplasmic calcium by Fluo-4 fluorescence in FRT cells; type: cell-based, rat; settings: 10 μM, 5 min pretreatment
[6] = test system: tear volume in wild-type mice; assay: tear fluid volume after single ocular delivery, wild-type mice; type: in vivo, mouse
CFTR in HBE cells = CFTR in HBE cells (Homo sapiens, UniProt P13569); assay: CFTR activation in HBE cells by short-circuit current; type: cell-based
CFTR in HBE cells, sequence (P13569 whole entry): as above

[7] = test system: tear volume in CF mice lacking functional CFTR; assay: tear fluid volume after single ocular delivery, CF mice; type: in vivo, mouse; settings: single ocular delivery 250 pmol
[8] = test system: tear fluid secretion in mice; settings: cited from earlier work
[9] = type: in vitro ADME; settings: 5 μM, rat hepatic microsomes, NADPH

Structure (SMILES): CCN(CC)c1nc(Nc2ccc3ncoc3c2)nc(OC(C(F)(F)F)C(F)(F)F)n1 [6j]
- CFTR activation potency of synthesized analogs, comparison in words (wild-type CFTR [1]): greater potency than 1

Structure (SMILES): CCC(C)Nc1nc(Nc2ccc([N+](=O)[O-])cc2)nc(OC(C(F)(F)F)C(F)(F)F)n1 (stereo not drawn) [K056]
- CFTR activation potency of commercial analogs, SAR summary in words (wild-type CFTR [1]): reduced potency

Structure (SMILES): C=CCNc1nc(Nc2cccc([N+](=O)[O-])c2)nc(OC(C(F)(F)F)C(F)(F)F)n1 [K059]
- CFTR activation potency of commercial analogs, SAR summary in words (wild-type CFTR [1]): best potency

Structure (SMILES): FC(F)(F)COc1nc(Nc2ccc(OC(F)(F)F)cc2)nc(NC2CC2)n1 [K079]
- CFTR activation potency of commercial analogs, SAR summary in words (wild-type CFTR [1]): reduced activity

Structure (SMILES): CCN(CC)c1nc(Nc2ccc3ncsc3c2)nc(OC(C(F)(F)F)C(F)(F)F)n1 [6k]
- cytotoxicity (Alamar Blue) (FRT cells): did not produce significant toxicity
- elevation of cellular cAMP [2]: did not elevate cellular cAMP
- extent of CFTR activation (short-circuit current) (wild-type CFTR [3]): full CFTR activation
- inhibition or activation of CaCC in TMEM16A-expressing FRT cells (TMEM16A): neither inhibited nor activated
- CFTR activation potency of synthesized analogs, comparison in words (wild-type CFTR [1]): significantly greater potency than 1
- fold increase in potency over benzoxazole 6j (wild-type CFTR [1]; EC50 ratio, Chart 2): ~ 3 fold
- inhibition or activation of CaCC in HT-29 cells [4]: neither inhibited nor activated

Structure (SMILES): CCN(CC)c1nc(Nc2cccc(F)c2)nc(OC(C(F)(F)F)C(F)(F)F)n1 [6b]
- CFTR activation potency of synthesized analogs, comparison in words (wild-type CFTR [1]): comparable or slightly better potency than non-substituted aniline (1)

Structure (SMILES): CCN(CC)c1nc(Nc2cccc([N+](=O)[O-])c2)nc(OC(C(F)(F)F)C(F)(F)F)n1 [6d]
- CFTR activation potency of synthesized analogs, comparison in words (wild-type CFTR [1]): comparable or slightly better potency than non-substituted aniline (1)

Structure (SMILES): COc1nc(Nc2ccc([N+](=O)[O-])cc2)nc(OC)n1 [K023]
- CFTR activation potency of commercial analogs, SAR summary in words (wild-type CFTR [1]): greatly reduced potency

Structure (SMILES): CCN(CC)c1nc(Nc2ccc3[nH]ncc3c2)nc(OC(C(F)(F)F)C(F)(F)F)n1 [6i]
- CFTR activation potency of synthesized analogs, comparison in words (wild-type CFTR [1]): less potent than 1

Structure (SMILES): CCN(CC)c1nc(Nc2cccc(C(=O)O)c2)nc(OC(C(F)(F)F)C(F)(F)F)n1 [6a]
- CFTR activation potency of synthesized analogs, comparison in words (wild-type CFTR [1]): comparable or slightly better potency than non-substituted aniline (1)

Structure (SMILES): CCN(CC)c1nc(Nc2ccc3cn[nH]c3c2)nc(OC(C(F)(F)F)C(F)(F)F)n1 [6h]
- CFTR activation potency of synthesized analogs, comparison in words (wild-type CFTR [1]): less potent than 1
- fold more potent than regioisomer 6i (wild-type CFTR [1]; EC50 ratio, Chart 2): ~ 3 fold

Structure (SMILES): CC(C)(C)Nc1nc(Nc2ccc(OC(F)(F)Cl)cc2)nc(OCC(F)(F)F)n1 [K029]
- CFTR activation potency of commercial analogs, SAR summary in words (wild-type CFTR [1]): reduced potency

Structure (SMILES): CNc1nc(Nc2ccccc2)nc(OCC(F)(F)C(F)F)n1 [compound 12, N-Methyl-N′-phenyl-6-(2,2,3,3-tetrafluoropropoxy)-1,3,5-triazine-2,4-diamine]
- increase of cytoplasmic calcium [5]: without causing cAMP or calcium elevation
- cytotoxicity (Alamar Blue) (FRT cells): did not produce significant toxicity
- elevation of cellular cAMP [2]: without causing cAMP or calcium elevation; also recorded: did not elevate cellular cAMP
- extent of CFTR activation (short-circuit current) (wild-type CFTR [3]): fully activated CFTR chloride conductance; also recorded: full CFTR activation
- inhibition or activation of CaCC in TMEM16A-expressing FRT cells (TMEM16A): neither inhibited nor activated
- fold better EC50 than diethylamine analog 6a (wild-type CFTR [1]; EC50 ratio, Chart 3): ~ 50 fold
- fold more potent than hexafluoropropanol analog 11 (wild-type CFTR [1]; EC50 ratio, Chart 3): ~ 3 fold
- duration of sustained in vivo efficacy in increasing tear volume ([6]; mice, dose not given): at least 8 h
- time over which tear volume returned to baseline ([6]; wild-type mice, single topical dose 100 μM (250 pmol)): 12 to 24 h
- duration of sustained increase in tear volume ([6]; wild-type mice, single topical dose 100 μM (250 pmol) in 2.5 μL): 8 h
- duration of sustained effect on tear volume ([6]; wild-type mice, single topical dose down to 25 pmol): 8 h
- time of maximal tear volume ([6]; wild-type mice, single topical doses down to 25 pmol): 1 to 3 h
- CFTR activation in HBE cells after forskolin (CFTR in HBE cells; 0.1 μM compound, after 100 nM forskolin): fully activated CFTR
- CFTR activation in HBE cells without forskolin (CFTR in HBE cells; absence of basal CFTR phosphorylation produced by forskolin): did not activate CFTR
- effect on tear volume in CF mice [7]: without effect; also recorded: did not increase tear volume
- inhibition or activation of CaCC in HT-29 cells [4]: neither inhibited nor activated

Structure (SMILES): CNc1nc(Nc2ccc([N+](=O)[O-])cc2)nc(OCC(F)(F)C(F)F)n1 [K032]
- CFTR activation potency of commercial analogs, SAR summary in words (wild-type CFTR [1]): best potency

Structure (SMILES): CNc1nc(Nc2ccc(C(C)=O)cc2)nc(OC(C(F)(F)F)C(F)(F)F)n1 [K001]
- CFTR activation potency of commercial analogs, SAR summary in words (wild-type CFTR [1]): reduced activity

Structure (SMILES): CCN(CC)c1nc(Nc2cccc(Cl)c2)nc(OC(C(F)(F)F)C(F)(F)F)n1 [6c]
- CFTR activation potency of synthesized analogs, comparison in words (wild-type CFTR [1]): significantly reduced potency

Structure (SMILES): CCN(CC)c1nc(Nc2ccccc2)nc(OC(C(F)(F)F)C(F)(F)F)n1 [compound 1, N,N-Diethyl-6-[(1,1,1,3,3,3-hexafluoropropan-2-yl)oxy]-N′-phenyl-1,3,5-triazine-2,4-diamine]
- tear fluid secretion after topical delivery [8]: increased tear fluid secretion in mice; also recorded: increased tear fluid secretion after topical delivery
- metabolic stability in hepatic microsomes, in words [9]: metabolized rapidly
- CFTR activation potency of synthesized analogs, comparison in words (wild-type CFTR [1]): more potent than tetrafluoropropanol (7a)
- CFTR activation potency of commercial analogs, SAR summary in words (wild-type CFTR [1]): best potency
